Measurements pooled from the literature.
Protocols differ between the studies behind these lines.

Nc1nc(S)nc(O)c1N=Cc1cn(-c2ccccc2)nc1-c1ccccc1 — CC50 (MCF-10A; cell growth or viability; 48 h): > 30 µM
COc1ccc(N2CCN(CC(=O)Nc3ccc(C4=NN(C(C)=O)C(c5ccccc5)C4)cc3)CC2)cc1 (stereo not drawn) — viability (MCF-10A; cell growth or viability, MTT; 50 µM, 96 h): 87%
O=c1c2ccc(Oc3ccccc3OC(F)(F)F)cc2[nH]c2cc(Cl)cc(F)c12 — half-life (metabolic stability; mouse, liver microsomes; 1 µM, pH 7.4): 43.4 min
COc1ccc(N2CCN(CC(=O)Nc3ccc(C4=NN(C(C)=O)C(c5ccc(Br)cc5)C4)cc3)CC2)cc1 (stereo not drawn) — viability (MCF-10A; cell growth or viability, MTT; 50 µM, 96 h): 86%
Cc1cc(S(=O)(=O)N[C@H]2CC[C@H](N3CCN(CC4CCN(c5cccc6c5n(C)c(=O)n6C5CCC(=O)NC5=O)CC4)CC3)CC2)ccc1Nc1ncc(C(F)(F)F)c(N2CCC[C@](C)(O)C2)n1 (stereo partly drawn) — Papp A→B (MDCK; Caco-2; 1 µM, 2 h, pH 7.4): 0.7 ×10⁻⁶ cm/s
C[C@H]1Oc2cc(cnc2N)-c2c(nn(C)c2C#N)CN(C)C(=O)c2ccc(F)cc21 — concentration (male Sprague-Dawley rat, brain; oral, 10 mg/kg, 1 h, single dose): 495 ng/g
O=c1c2ccc(OCc3cccc(C(F)(F)F)c3)cc2[nH]c2ccc(Cl)c(F)c12 — half-life (metabolic stability; mouse, liver microsomes; 1 µM, pH 7.4): > 60 min
COc1ccc(-c2nn(-c3ccccc3)cc2C=Nc2c(N)nc(S)nc2O)cc1 — CC50 (MCF-10A; cell growth or viability; 48 h): > 40 µM
O=C(O)COc1cccc(-c2nc(Nc3ccc4[nH]ncc4c3)c3ccccc3n2)c1 — IC50 (Solute carrier family 22 member 6 (SLC22A6, Homo sapiens, UniProt Q4U2R8); transporter uptake, inhibitor, radiometric): > 500 µM
CCCCN(CCCC)CCCOc1ccc2c(=O)c3c([nH]c2c1)CCCC3 — half-life (metabolic stability; mouse, liver microsomes; 1 µM, pH 7.4): 38.3 min
CNS(=O)(=O)c1ccc(Nc2ncc(C(F)(F)F)c(N3CCC(C)(O)CC3)n2)c(C)c1 — Papp A→B (MDCK; Caco-2; 1 µM, 2 h, pH 7.4): 9 ×10⁻⁶ cm/s
O=c1c2c([nH]c3ccc(Oc4ccc(OC(F)(F)F)cc4)cc13)CCCC2 — half-life (metabolic stability; mouse, liver microsomes; 1 µM, pH 7.4): 35.5 min
CC(=O)N1N=C(c2ccc(NC(=O)CN3CCN(c4ccc(Cl)cc4)CC3)cc2)CC1c1ccc(Cl)cc1Cl (stereo not drawn) — viability (MCF-10A; cell growth or viability, MTT; 50 µM, 96 h): 91%
O=c1c2ccc(OCc3ccc(C(F)(F)F)cc3)cc2[nH]c2cc(Cl)cc(F)c12 — half-life (metabolic stability; mouse, liver microsomes; 1 µM, pH 7.4): > 60 min
COc1ccc(N2CCN(CC(=O)Nc3ccc(C4=NN(C(C)=O)C(c5cc(OC)c(OC)c(OC)c5)C4)cc3)CC2)cc1 (stereo not drawn) — viability (MCF-10A; cell growth or viability, MTT; 50 µM, 96 h): 91%
CNS(=O)(=O)c1ccc(Nc2ncc3cc(Cl)c(=O)n(C4CCCC4)c3n2)c(C)c1 — Papp A→B (MDCK; Caco-2; 1 µM, 2 h, pH 7.4): 3.6 ×10⁻⁶ cm/s
COc1ccc(N2CCN(CC(=O)Nc3ccc(C(=O)C=Cc4ccco4)cc3)CC2)cc1 — viability (MCF-10A; cell growth or viability, MTT; 50 µM, 96 h): 82%
Cc1cc(S(=O)(=O)N[C@H]2CC[C@H](CN3CCN(c4ccc(C5CCC(=O)NC5=O)c(Cl)c4)CC3)CC2)ccc1Nc1ncc(C(F)(F)F)c(N2CCC[C@](C)(O)C2)n1 (stereo partly drawn) — Papp A→B (MDCK; Caco-2; 1 µM, 2 h, pH 7.4): 1.3 ×10⁻⁶ cm/s
O=C(CN1CCN(c2ccc(Cl)cc2)CC1)Nc1ccc(C(=O)C=Cc2ccco2)cc1 — viability (MCF-10A; cell growth or viability, MTT; 50 µM, 96 h): 90%
O=c1c2ccccc2[nH]c2cc(Oc3ccc(OC(F)(F)F)cc3)ccc12 — half-life (metabolic stability; mouse, liver microsomes; 1 µM, pH 7.4): 26.9 min
CNS(=O)(=O)c1ccc(Nc2ncc(C(F)(F)F)c([C@H]3CC[C@@](C)(O)CC3)n2)c(C)c1 — Papp A→B (MDCK; Caco-2; 1 µM, 2 h, pH 7.4): 7.6 ×10⁻⁶ cm/s
O=c1c2ccc(Oc3ccc(OC(F)(F)F)cc3)cc2[nH]c2cc(Cl)c(F)cc12 — half-life (metabolic stability; mouse, liver microsomes; 1 µM, pH 7.4): > 60 min
Cc1cc(S(=O)(=O)N[C@]2(C)C[C@@H](N3CCN(CC4CCN(c5ccc6c(c5F)n(C)c(=O)n6C5CCC(=O)NC5=O)CC4)CC3)C2)ccc1Nc1ncc(C(F)(F)F)c(N2CCC[C@](C)(O)C2)n1 (stereo partly drawn) — Papp A→B (MDCK; Caco-2; 1 µM, 2 h, pH 7.4): 1.5 ×10⁻⁶ cm/s
O=C(CN1CCN(c2ccc(Cl)cc2)CC1)Nc1ccc(C(=O)C=Cc2ccccc2)cc1 — viability (MCF-10A; cell growth or viability, MTT; 50 µM, 96 h): 85%
CCCN(CCC)CCNc1ccc2c(=O)c3c([nH]c2c1)CCCC3 — half-life (metabolic stability; mouse, liver microsomes; 1 µM, pH 7.4): 16.9 min
COc1ccc(N2CCN(CC(=O)Nc3ccc(C(=O)C=Cc4ccc(Br)cc4)cc3)CC2)cc1 — viability (MCF-10A; cell growth or viability, MTT; 50 µM, 96 h): 90%
Cc1cc(S(=O)(=O)NC2CC(N3CCN(CC4CCN(c5ccc(NC6CCC(=O)NC6=O)cc5C)CC4)CC3)C2)ccc1Nc1ncc(C(F)(F)F)c(N2CCC[C@](C)(O)C2)n1 (stereo partly drawn) — Papp A→B (MDCK; Caco-2; 1 µM, 2 h, pH 7.4): 3.5 ×10⁻⁶ cm/s
